Compound activity deposited in PubChem by SRMLSC.
Ecoli WT growth – blocks growth of wild type E. coli BW25113. AID 552. E. coli BW25113 growth inhibition, OD600. actives 0.05% (n = 20,000). inhibition, % at 10 µM; in the data active = inhibition above about 40%;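 also: bacteria exposed to compound for 20 hours at 37 °C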
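Assay system: Bacterial strain in a whole-cell growth screen | Amount: Inoculum from a 1:1000 dilution of a 1.5 h subculture | Detection: Absorbance at 615 nm as a measure of bacterial growth | Timing: 20 h exposure, 37 °C | Buffer or medium: LB plus kanamycin 50 µg/mL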
* = called active by the depositor. Many of the other results were omitted from the sample, so hits are more common in it than they were.

SMILES	Ecoli WT growth
CN(C)[C@@H]1C(=O)C(C(N)=O)=C(O)[C@@]2(O)C(=O)C3=C(O)c4c(O)cccc4[C@@](C)(O)[C@H]3[C@H](O)[C@@H]12	39.9*
NCC1(CC(=O)O)CCCCC1	7.4
CN(C)CCN=Cc1c(O)n(-c2cccc3ccccc23)c(=O)[nH]c1=O	-6.2
CC1CCC(C(=O)NC(C(=O)N2CCC3(CC2)OCCO3)C(C)C)CC1 (stereo not given)	4.7
COc1ccc(C(=O)N2CCCC2=O)cc1	-3.5
